Laboratory results published in ChEMBL document CHEMBL2321777, “Selective mGAT2 (BGT-1) GABA uptake inhibitors: design, synthesis, and pharmacological characterization” (J Med Chem, 2013).

Key:
GABA transporter 4 = target: T1, GABA transporter 4 (Mus musculus, UniProt P31650); experiment: Inhibition of [3H]GABA uptake at mouse GAT4 expressed in HEK293 cells after 3 mins by scintillation counting analysis; format: cell-based
T1 sequence (P31650 whole entry): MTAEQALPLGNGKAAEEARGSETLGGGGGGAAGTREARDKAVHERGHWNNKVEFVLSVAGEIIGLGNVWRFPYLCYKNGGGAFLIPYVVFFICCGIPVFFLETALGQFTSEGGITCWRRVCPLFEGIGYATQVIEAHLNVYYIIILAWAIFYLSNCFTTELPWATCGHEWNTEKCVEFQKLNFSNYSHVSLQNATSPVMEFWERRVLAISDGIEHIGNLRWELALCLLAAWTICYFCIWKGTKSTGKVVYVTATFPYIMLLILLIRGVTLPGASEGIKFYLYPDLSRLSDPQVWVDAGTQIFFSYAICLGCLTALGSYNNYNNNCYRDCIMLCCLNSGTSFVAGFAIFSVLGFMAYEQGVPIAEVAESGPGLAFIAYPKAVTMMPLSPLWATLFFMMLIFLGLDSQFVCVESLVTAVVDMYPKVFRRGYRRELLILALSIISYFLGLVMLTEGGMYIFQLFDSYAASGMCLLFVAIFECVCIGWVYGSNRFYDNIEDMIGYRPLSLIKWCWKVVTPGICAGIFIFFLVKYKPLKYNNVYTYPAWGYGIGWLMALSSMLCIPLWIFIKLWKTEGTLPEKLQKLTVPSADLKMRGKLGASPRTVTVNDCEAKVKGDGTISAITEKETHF
Procedure, shortened: (§1)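 Uptake measured in primary mouse cortical astrocyte or neuron cultures, or in cells stably overexpressing the respective recombinant mGAT. Cells were incubated at 37 °C in phosphate-buffered saline with [3H]GABA (1 μCi/mL), 1 μM GABA and increasing inhibitor concentrations. After 3 min, uptake was stopped by automated washing. Cells were solubilized in scintillant, radioactivity was counted, and inhibition curves were analyzed.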

GABA transporter 2 = target: T2, GABA transporter 2 (Mus musculus, UniProt P31651); experiment: Inhibition of [3H]GABA uptake at mouse GAT2 expressed in HEK293 cells after 3 mins by scintillation counting analysis; format: cell-based; procedure, shortened: as §1
T2 sequence (P31651 whole entry): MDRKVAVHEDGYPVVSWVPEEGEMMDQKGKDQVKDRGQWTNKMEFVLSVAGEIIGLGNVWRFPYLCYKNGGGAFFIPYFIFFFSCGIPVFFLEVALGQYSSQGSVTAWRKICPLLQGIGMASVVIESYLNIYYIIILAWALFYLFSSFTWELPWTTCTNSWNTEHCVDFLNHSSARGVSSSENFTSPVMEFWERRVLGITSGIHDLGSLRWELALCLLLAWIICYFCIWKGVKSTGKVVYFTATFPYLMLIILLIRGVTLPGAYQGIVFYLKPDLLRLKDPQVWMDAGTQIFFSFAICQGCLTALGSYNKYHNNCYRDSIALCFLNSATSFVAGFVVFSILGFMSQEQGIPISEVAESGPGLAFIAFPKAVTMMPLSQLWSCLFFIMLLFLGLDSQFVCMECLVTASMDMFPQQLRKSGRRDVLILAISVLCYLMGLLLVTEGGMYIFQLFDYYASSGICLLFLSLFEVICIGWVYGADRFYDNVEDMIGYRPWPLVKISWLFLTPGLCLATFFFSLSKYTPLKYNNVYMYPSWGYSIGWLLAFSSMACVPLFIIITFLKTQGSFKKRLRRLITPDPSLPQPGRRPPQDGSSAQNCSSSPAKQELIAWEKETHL

GABA transporter 3 = target: T3, GABA transporter 3 (Mus musculus, UniProt P31649); experiment: Inhibition of [3H]GABA uptake at mouse GAT3 expressed in HEK293 cells after 3 mins by scintillation counting analysis; format: cell-based; procedure, shortened: as §1
T3 sequence (P31649 whole entry): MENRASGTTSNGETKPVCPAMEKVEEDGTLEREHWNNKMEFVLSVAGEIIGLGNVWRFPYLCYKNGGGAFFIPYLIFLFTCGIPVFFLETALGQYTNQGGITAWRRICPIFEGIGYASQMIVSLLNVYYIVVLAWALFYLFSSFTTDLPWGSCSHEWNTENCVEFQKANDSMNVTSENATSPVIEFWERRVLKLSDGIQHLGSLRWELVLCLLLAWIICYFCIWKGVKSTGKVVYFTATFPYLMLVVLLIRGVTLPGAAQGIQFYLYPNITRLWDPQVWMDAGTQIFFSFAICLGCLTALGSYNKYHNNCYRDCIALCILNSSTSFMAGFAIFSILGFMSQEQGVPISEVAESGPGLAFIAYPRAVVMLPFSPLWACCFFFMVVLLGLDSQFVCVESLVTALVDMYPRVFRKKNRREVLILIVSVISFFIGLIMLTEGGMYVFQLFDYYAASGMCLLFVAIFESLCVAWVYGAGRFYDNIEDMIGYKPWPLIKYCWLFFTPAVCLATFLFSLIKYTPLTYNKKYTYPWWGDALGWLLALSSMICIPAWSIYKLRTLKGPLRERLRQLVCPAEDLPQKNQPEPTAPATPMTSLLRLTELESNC

[1] = target: Sodium- and chloride-dependent GABA transporter 1 (Mus musculus, UniProt P31648); experiment: Inhibition of [3H]GABA uptake at mouse GAT1 expressed in HEK293 cells after 3 mins by scintillation counting analysis; format: cell-based; procedure, shortened: as §1
[2] = target: GABA transporter (Mus musculus); experiment: Inhibition of [3H]GABA uptake in mouse neurons after 3 mins by scintillation counting analysis
[3] = target: GABA transporter (Mus musculus); experiment: Inhibition of [3H]GABA uptake in mouse astrocytes after 3 mins by scintillation counting analysis
Mus musculus [4] = experiment: Anticonvulsant activity in ip dosed audiogenic seizure susceptible Frings mouse model after 15 mins; format: functional
Mus musculus [5] = experiment: Anticonvulsant activity in ip dosed audiogenic seizure susceptible Frings mouse model after 60 mins; format: functional; conditions: 1 h

| IC50 (GABA transporter 4; read-out: IC50) | IC50 (GABA transporter 3; read-out: IC50) | IC50 [1] | IC50 (GABA transporter 4; read-out: pIC50 (converted)) | Structure (SMILES) | IC50 (GABA transporter 2) | IC50 [2] | IC50 [3] | ED50 (Mus musculus [4]) | ED50 (Mus musculus [5]) | IC50 (GABA transporter 3; read-out: pIC50 (converted)) |
| --- | --- | --- | --- | --- | --- | --- | --- | --- | --- | --- |
| > 3000 µM | > 3000 µM | 450 µM | – | CNC1CCCc2onc(O)c21 (centres undefined) | > 3000 µM | 405 µM | 48 µM | – | – | – |
| > 300 µM | > 300 µM | 40 µM | – | Cc1ccsc1C(=CCCN(C)C1C2C=CC(C2)C1C(=O)O)c1sccc1C (centres undefined) | 144 µM | – | – | – | – | – |
| 286 µM | > 300 µM | 307 µM | 3470 µM | Cc1ccsc1C(=CCCN(C)C1CCCC=C1C(=O)O)c1sccc1C (centres undefined) | 45 µM | – | – | 20.4 mg/kg | – | – |
| > 300 µM | > 300 µM | 7 µM | – | Cc1ccsc1C(=CCCN(C)C1CCCc2o[nH]c(=O)c21)c1sccc1C (centres undefined) | – | – | – | – | – | – |
| 800 µM | > 300 µM | 0.8 µM | – | Cc1ccsc1C(=CCCN1CCC[C@@H](C(=O)O)C1)c1sccc1C [TIAGABINE] | – | – | – | – | 1.1 mg/kg | – |
| > 1000 µM | > 1000 µM | 423 µM | – | CNC1CCCC=C1C(=O)O (centres undefined) | – | – | – | – | – | – |
| > 300 µM | > 300 µM | 17 µM | – | Cc1ccsc1C(=CCCN(C)C1CCC=C1C(=O)O)c1sccc1C (centres undefined) | 50 µM | – | – | – | – | – |
| > 500 µM | > 500 µM | > 500 µM | – | CNC1C2C=CC(C2)C1C(=O)O (centres undefined) | – | – | – | – | – | – |

| Structure (SMILES) | IC50 (GABA transporter 4; read-out: IC50) | IC50 (GABA transporter 3; read-out: IC50) | IC50 [1] | IC50 (GABA transporter 4; read-out: pIC50 (converted)) | IC50 (GABA transporter 2) | IC50 [2] | IC50 [3] | ED50 (Mus musculus [4]) | ED50 (Mus musculus [5]) | IC50 (GABA transporter 3; read-out: pIC50 (converted)) |
| --- | --- | --- | --- | --- | --- | --- | --- | --- | --- | --- |
| Cc1ccsc1C(=CCCN(C)[C@H]1CCCC[C@@H]1C(=O)O)c1sccc1C (relative stereo) | > 300 µM | > 300 µM | 273 µM | – | 36 µM | – | – | – | – | – |
| CN[C@H]1CCCC[C@H]1C(=O)O (relative stereo) | > 3000 µM | > 3000 µM | > 3000 µM | – | > 3000 µM | > 300 µM | > 300 µM | – | – | – |
| CN[C@@H]1CCCC[C@H]1C(=O)O (relative stereo) | > 3000 µM | > 3000 µM | > 3000 µM | – | > 3000 µM | > 300 µM | > 300 µM | – | – | – |
| Cc1ccsc1C(=CCCN(C)[C@@H]1CCCC[C@@H]1C(=O)O)c1sccc1C (relative stereo) | > 300 µM | 281 µM | > 300 µM | – | 50 µM | – | – | – | – | 3550 µM |
